# Tests used:
# METTL3/14 = details: read-out: Km of SAM for METTL3/14; cited from earlier work
# [1] = molecular target: METTL3/METTL14 heterodimer (Homo sapiens, UniProt Q86U44); assay: Surface plasmon resonance; assay type: binding; details: 50 µM SAM in running buffer
# METTL16 = molecular target: T1, METTL16 (Homo sapiens, UniProt Q86W50); assay: RNA methyltransferase RFMS activity assay; assay type: biochemical; details: dose-range, top concentration 120 μM
# T1 sequence (Q86W50 1-562): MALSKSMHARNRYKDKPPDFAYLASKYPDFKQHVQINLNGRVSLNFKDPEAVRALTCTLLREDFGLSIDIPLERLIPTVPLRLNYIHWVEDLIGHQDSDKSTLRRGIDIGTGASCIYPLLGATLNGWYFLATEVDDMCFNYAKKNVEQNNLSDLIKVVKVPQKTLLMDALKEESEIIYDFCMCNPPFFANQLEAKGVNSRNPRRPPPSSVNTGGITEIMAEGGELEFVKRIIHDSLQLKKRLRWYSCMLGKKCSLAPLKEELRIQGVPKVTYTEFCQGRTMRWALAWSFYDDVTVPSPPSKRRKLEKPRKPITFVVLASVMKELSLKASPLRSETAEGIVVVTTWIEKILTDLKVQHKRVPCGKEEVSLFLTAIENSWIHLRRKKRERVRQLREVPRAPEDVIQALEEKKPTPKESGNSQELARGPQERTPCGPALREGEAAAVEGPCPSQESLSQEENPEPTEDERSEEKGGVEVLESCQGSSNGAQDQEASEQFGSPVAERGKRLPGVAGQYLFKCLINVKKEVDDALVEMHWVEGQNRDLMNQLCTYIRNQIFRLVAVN
# [2] = system: normal haematopoietic stem and progenitor cells (HSPCs); assay: Colony forming; assay type: cell-based, mouse; details: 1 μM, WT Lin- cells
# Procedure, shortened: (§1)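 Lineage-negative cells from wild-type mice or primary murine AML cells, 10,000 per well, were plated in triplicate wells of M3434 methylcellulose with 1 μM test compound. Colonies were counted after 7 days. Another 10,000 cells were then re-seeded and re-counted weekly through the 3rd replating.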
# [3] = system: SP1 and BRD4 protein levels, MOLM-13 cells; assay: Western blot of METTL3 biomarkers in MOLM-13; assay type: cell-based, human; details: MOLM-13, 72 hours
# Procedure, shortened: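 MOLM-13 cells were exposed to DMSO or indicated concentrations of test compound for 72 h. Pellets were lysed in 50 mM Tris-HCl pH 8, 450 mM NaCl, 0.1% NP-40 and 1 mM EDTA, with 1 mM DTT and protease/phosphatase inhibitors. Immunoblots were probed with anti-SP1, N- and C-terminal anti-BRD4, and actin or GAPDH antibodies.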
# [4] = system: panel of human AML cell lines; assay: Proliferation assay, AML cell line panel; assay type: cell-based; details: 0.04-50 μM, read on day 6
# panel of 468 kinases = assay: KINOMEscan kinase binding panel; details: 10 µM; inhibition = less than 50% control activity
# normal haematopoiesis = assay: Toxicity on normal haematopoiesis in vivo; parameters: species or system mouse; details: 50 mg/kg daily for 14 days
# [5] = system: human AML patient derived xenografts (PDX); assay: Human AML patient derived xenograft; assay type: in vivo, mouse
# [6] = system: MOLM-13 and primary murine AML cells; assay: Flow cytometry of differentiation, cell cycle and apoptosis in AML cells; assay type: cell-based
# Procedure, shortened: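 Human and/or mouse AML cells were exposed to DMSO or test compound and analysed at the indicated timepoints on an LSRFortessa. Myeloid differentiation was read by anti-mouse CD11b PE/Cy5 or anti-human CD11b PE staining. Apoptosis was read by Annexin V staining. Cell cycle was read by BrdU incorporation with FITC or APC BrdU flow kits.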
# primary murine AML cells = assay: Colony forming; assay type: cell-based, mouse; details: 1 μM
# Procedure, shortened: as §1
# [7] = system: m6A on poly-A+-enriched RNA, MOLM-13 cells; assay: RNA nucleoside quantification by mass spectrometry in MOLM-13; assay type: cell-based, human; details: MOLM-13, 24 hours
# [8] = system: m6A peaks on poly-A+-enriched RNA, MOLM-13 cells; assay: m6A-meRIP-seq and meRIP-qPCR in MOLM-13 cells; assay type: cell-based, human
# [9] = system: normal human cord blood CD34+ cells; assay: Colony-forming efficiency of cord blood CD34+ cells; assay type: cell-based; details: 1, 5 or 10 µM
# Procedure, shortened: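 Human cord-blood CD34+ cells were plated in StemMACS HSC-CFU semi-solid medium with the test compound at the indicated concentrations or DMSO. Colonies were counted by microscopy 12–14 days after plating.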
# [10] = system: primary murine MLL-AF9/Flt3^Itd/+ AML; assay: Primary murine MLL-AF9/Flt3Itd/+ AML in vivo model; parameters: species or system mouse
# [11] = Pharmacokinetic analysis in mice; assay type: in vivo, mouse; details: single intra-peritoneal dose of 50 mg/kg, over 24h
# MOLM-13 cells = assay: Polysome fractionation and RT-qPCR in MOLM-13 cells; assay type: cell-based, human
# Procedure, shortened: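 MOLM-13 cells (5 × 10^7) were exposed to DMSO or 1 μM test compound for 72 h, then to 0.1 mg/ml cycloheximide for 5 min at 37 °C. Lysates were fractionated on a sucrose gradient. RNA from each fraction, or total RNA (RNeasy), was quantified by RT-qPCR in triplicate, normalised to GAPDH, using the standard-curve or comparative CT method.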
# [12] = system: non-leukaemic haemopoietic cell line HPC7; assay type: cell-based
# [13] = MOLM-13 and primary murine AML cells
# [14] = murine or patient-derived AML cells from treated primary transplants
# Sequence of METTL3/METTL14 heterodimer (Q86U44 whole entry): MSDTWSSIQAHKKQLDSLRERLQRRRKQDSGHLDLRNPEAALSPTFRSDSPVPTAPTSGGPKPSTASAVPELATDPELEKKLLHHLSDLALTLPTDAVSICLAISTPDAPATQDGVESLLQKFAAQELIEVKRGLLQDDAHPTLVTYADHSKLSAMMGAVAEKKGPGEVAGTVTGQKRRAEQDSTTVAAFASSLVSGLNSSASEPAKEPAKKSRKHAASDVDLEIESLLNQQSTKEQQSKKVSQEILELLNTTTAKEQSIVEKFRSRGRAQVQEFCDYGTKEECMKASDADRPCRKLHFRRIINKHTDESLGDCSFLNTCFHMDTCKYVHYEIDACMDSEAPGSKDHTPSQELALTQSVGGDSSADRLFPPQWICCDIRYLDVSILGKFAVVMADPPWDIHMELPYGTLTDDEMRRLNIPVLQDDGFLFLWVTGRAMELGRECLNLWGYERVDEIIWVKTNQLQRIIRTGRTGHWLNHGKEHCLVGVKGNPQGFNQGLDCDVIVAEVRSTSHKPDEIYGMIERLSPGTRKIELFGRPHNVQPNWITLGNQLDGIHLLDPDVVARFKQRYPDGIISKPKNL
# Sequence of METTL3/METTL14 heterodimer (Q9HCE5 whole entry partner): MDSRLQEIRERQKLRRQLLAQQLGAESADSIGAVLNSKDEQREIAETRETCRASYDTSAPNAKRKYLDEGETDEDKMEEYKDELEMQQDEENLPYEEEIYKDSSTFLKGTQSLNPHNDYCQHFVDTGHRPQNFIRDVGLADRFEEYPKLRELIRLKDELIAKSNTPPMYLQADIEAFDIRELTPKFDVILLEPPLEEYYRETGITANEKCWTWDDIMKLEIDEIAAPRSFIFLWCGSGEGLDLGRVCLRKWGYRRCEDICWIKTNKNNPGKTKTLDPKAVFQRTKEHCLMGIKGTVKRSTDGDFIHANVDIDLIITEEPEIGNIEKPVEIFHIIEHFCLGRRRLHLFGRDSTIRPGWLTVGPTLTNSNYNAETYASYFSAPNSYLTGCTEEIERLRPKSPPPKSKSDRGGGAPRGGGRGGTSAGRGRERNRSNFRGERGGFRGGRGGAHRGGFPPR
compound,measurement,setting,value
"C[S+](CC[C@H](N)C(=O)[O-])C[C@H]1O[C@@H](n2cnc3c(N)ncnc32)[C@H](O)[C@@H]1O (stereo partly shown) [SAM, S-adenosyl methionine]",Km,METTL3/14,0.1 µM
O=C(NCc1cn2cc(CNCC3CCCCC3)ccc2n1)c1cc(=O)n2ccccc2n1 [STM2457],binding mode with SAM in the SPR running buffer,[1],co-factor competitive binding mode
same,inhibition of METTL16,METTL16,no inhibition
same,colony forming of normal haematopoietic stem and progenitor cells (HSPCs),[2],no effect
same,SP1 and BRD4 protein levels,[3],dose-dependent reduction
same,proliferation of human AML cell line panel,[4],significant growth reduction in a concentration-dependent manner
same,inhibitory effect on kinase panel,panel of 468 kinases,no inhibitory effect
same,"bone marrow HSCs and early progenitors, peripheral blood counts, body weight",normal haematopoiesis,No significant changes
same,m6A levels on poly-A+-enriched RNA of healthy bone marrow,normal haematopoiesis,significantly reduced
same,human CD45+ cells in bone marrow and spleen,[5]; 50 mg/kg,reduction of human CD45^+ cells in bone marrow and spleen
same,mouse lifespan in PDX,[5]; 50 mg/kg IP daily,significantly prolonged
same,toxicity and body weight in PDX mice,[5]; 50 mg/kg IP daily,no overt toxicity or effect on mouse body weight
same,engraftment and AML expansion in PDX,"[5]; 50 mg/kg IP daily, 3 PDX models",impairment of engraftment and AML expansion
same,total m6A levels on poly-A+-enriched RNA in PDX bone marrow,[5]; 30 or 50 mg/kg,significantly reduced
same,apoptosis in human and mouse AML models,"[6]; Annexin V, 1 µM",induced apoptosis
same,cell cycle (BrdU),[6]; [13],cell cycle arrest
same,myeloid differentiation (CD11b/Mac1),[6]; [13],significant myeloid differentiation
same,clonogenic potential of primary murine AML cells,primary murine AML cells,significantly reduced
same,m6A on poly-A+-enriched RNA,[7],concentration-dependent reduction
same,"other RNA modifications (m6Am, m6_2A, m7G) on poly-A+-enriched RNA",[7],No changes were detected
same,m6A levels in METTL3-dependent substrates including HOXA10 and MYC (meRIP-qPCR),"[8]; MOLM-13, 1 µM, 24 or 48 hours",reduced m^6A levels
same,m6A peaks reduced upon treatment,"[8]; MOLM-13, 1 μM, 48 hours, of 11,909 m6A peaks identified","4,666"
same,colony-forming ability of normal human cord blood CD34+ cells,[9],did not affect
same,CD48+ intensity of L-GMP cells,[10]; 30 mg/kg,increased
same,engrafted AML cells in bone marrow,[10]; 30 mg/kg,reduction in the engrafted AML cells
same,spleen size,[10]; 30 mg/kg,reduction in spleen size
same,CD93+ and L-GMP leukaemia stem cell populations,"[10]; bone marrow, PDX 50 mg/kg and murine model 30 mg/kg",significantly reduced
same,AML cells in peripheral blood after re-transplantation,[10]; [14],marked decrease
same,lifespan after re-transplantation,[10]; [14],significant lifespan prolongation
same,half-life / exposure in vivo,[11],sufficient half-life
same,polysome profile,"MOLM-13 cells; MOLM-13, 1μM, 72 hours",loss of high polysome fractions
same,overall RNA expression levels of BRD4 and SP1,"MOLM-13 cells; MOLM-13, RT-qPCR of total RNA",showed no alterations
same,apoptosis in normal non-leukaemic haemopoietic cells,"[12]; Annexin V, 1 µM",not in normal non-leukaemic haemopoietic cells
same,differentiation and cell cycle in HPC7,"[12]; non-leukaemic HPC7, 1 µM",the same effects were not identified

# Source: PMC7613134 (Nature, 2021)
